Key:
P388 [1] = assay: Compound (6.4 mg/kg) was tested in vivo against P388 lymphocytic leukemia screen for Median survival time; assay type: functional, Mus musculus
Procedure, shortened: (§1)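 Murine P388 lymphocytic leukemia, tumour implanted ip and drug also given ip; testing at Bristol-Myers. Median survival time recorded at the optimal dose (mg/kg per dose) beside concurrently run mitomycin C control; %T/C = treated median survival/control median survival × 100.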

P388 [2] = assay: Minimum effective dose observed for the substrate; assay type: functional; settings: Mus musculus, read-out: MED
Procedure, shortened: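 Same ip P388 leukemia model with ip dosing; minimum effective dose taken as lowest mg/kg per dose giving %T/C ≥ 125, with concurrent mitomycin C values.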

P388 [3] = assay: Compound (25.6 mg/kg) was tested in vivo against P388 lymphocytic leukemia screen for Median survival time; assay type: functional, Mus musculus; procedure, shortened: as §1
P388 [4] = assay: Compound (51.2 mg/kg) was tested in vivo against P388 lymphocytic leukemia screen for Median survival time; assay type: functional, Mus musculus; procedure, shortened: as §1

## CO[C@@]12[C@H](COC(N)=O)c3c(O)c(/N=N/C(=O)c4cccs4)c(C)c(O)c3N1C[C@@H]1N[C@@H]12
P388 [1]
  T/C: 140%
P388 [2]
  minimal effective dose: 0.8 mg/kg

## CO[C@@]12[C@H](COC(N)=O)c3c(O)c(/N=N/C(=O)c4cccnc4)c(C)c(O)c3N1C[C@@H]1N[C@@H]12
P388 [3]
  T/C: 150%
P388 [2]
  minimal effective dose: 12.8 mg/kg

## CO[C@@]12[C@H](COC(N)=O)c3c(O)c(/N=N/C(=O)OC(C)(C)C)c(C)c(O)c3N1C[C@@H]1N[C@@H]12
P388 [3]
  T/C: 160%
P388 [2]
  minimal effective dose: 0.8 mg/kg

## CCOC(=O)/N=N/c1c(C)c(O)c2c(c1O)[C@@H](COC(N)=O)[C@@]1(OC)[C@H]3N[C@H]3CN21
P388 [3]
  T/C: 180%
P388 [2]
  minimal effective dose: 0.8 mg/kg

## CO[C@@]12[C@H](COC(N)=O)c3c(O)c(/N=N/C(=O)OCC4c5ccccc5-c5ccccc54)c(C)c(O)c3N1C[C@@H]1N[C@@H]12
P388 [3]
  T/C: 195%
P388 [2]
  minimal effective dose: 0.8 mg/kg

## CO[C@@]12[C@H](COC(N)=O)c3c(O)c(/N=N/C(=O)c4ccccc4)c(C)c(O)c3N1C[C@@H]1N[C@@H]12
P388 [3]
  T/C: 150%
P388 [2]
  minimal effective dose: 0.8 mg/kg

## CO[C@@]12[C@H](COC(N)=O)c3c(O)c(/N=N/C(=O)OCc4ccccc4)c(C)c(O)c3N1C[C@@H]1N[C@@H]12
P388 [1]
  T/C: 185%
P388 [2]
  minimal effective dose: 1.6 mg/kg

## CO[C@@]12[C@H](COC(N)=O)c3c(O)c(/N=N/C(C)=O)c(C)c(O)c3N1C[C@@H]1N[C@@H]12
P388 [4]
  T/C: 190%
P388 [2]
  minimal effective dose: 1.6 mg/kg

From ChEMBL document CHEMBL1124331, “Mitomycin C analogues with a substituted hydrazine at position 7. Synthesis, spectral properties, and biological activity” (1989)
